Shown is part of a subset that was picked to be rich in hits.
Insulin prom act: TRM-6 insulin promoter activation. TRM-6 cells (human fetal islet line), insulin promoter eGFP reporter, imaging; plate-scaled: unstimulated 0, stimulated control 100. activation, % at 2 µM. 0.81% of 130,000 active. AID 1296;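 active = activation at 2 µM above a set limit, confirmed on inspection of the cell images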;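 note: share of cells whose green reporter signal exceeds an intensity cutoff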
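test system = TRM-6 insulin promoter–eGFP reporter cells | benchmarks = stimulated versus unstimulated wells as plate controls | read-out basis = percent cells above green-intensity threshold, converted to percent activation versus plate controls | detection = fixed-cell fluorescence microscopy, eGFP plus Hoechst | incubation = tamoxifen pre-incubation 15 h overnight, then compound exposure 48 h at 37 °C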
Numbers without * were called inactive; [ ] = dose if it differs, or a comment.

For COC(=O)[C@H](CCSC)NC(=O)NCc1ccccc1F the results were Insulin prom act 3.
Cc1ccc(N=Nc2ccc(O)c3ncccc23)cc1C was read as Insulin prom act 279*.
Screening OC(COc1c(Cl)cc(Cl)cc1Cl)CN1CCCCC1 (configuration not stated) returned Insulin prom act 7.
`CCOC(=O)N1CCN(Cc2c(F)cccc2F)CC1` gave Insulin prom act 0.
`O=c1cc(O)nc(SCc2ccccc2)[nH]1` gave Insulin prom act 525*.
COc1cc(/C=C/C(=O)O)ccc1OCc1cnc(Cl)s1 was read as Insulin prom act 0.
`S=C(Nc1ccccc1)N1CCCCCCC1` gave Insulin prom act 7.
For Fc1cccc(-c2cc3nc4c(c(N5CCC6(CC5)OCCO6)n3n2)CCCC4)c1 the results were Insulin prom act -4.
COc1ccc(Nc2nc(Nc3ccc(OC)cc3OC)nc(N3CCN(C)CC3)n2)c(OC)c1 was read as Insulin prom act 317*.
For COC(=O)c1ccc(CSc2nnc(Nc3ccccc3OC)s2)o1 the results were Insulin prom act 9.
COC(=O)c1ccccc1NC(=O)CSc1nnc(C(C)NC(=O)c2ccc(Cl)cc2Cl)n1C (configuration not stated) was read as Insulin prom act -7.
Screening Cc1cc(C)n(-c2cc(C)c(C)cc2Br)n1 returned Insulin prom act 132*.
`O=C(O)CCCN1C(=O)C(=O)/C(=C(/O)c2ccccc2)C1/C=C/c1ccccc1` (configuration not stated) gave Insulin prom act 6.
Screening CCn1c(Cc2ccccc2)nnc1SCC(=O)Nc1ccc2c(c1)OCCO2 returned Insulin prom act 6.
`COCc1cc(C)nc(SCC[N+](C)(C)CC(=O)Nc2ccccc2)c1C#N` gave Insulin prom act 8.
For CCOC(=O)/C(=C/C=C1\Sc2cc(OCC)c(OCC)cc2N1CC)C(C)=O the results were Insulin prom act 669*[fluoresces].
CCOc1ccc(N(CC(=O)Nc2ccccc2C(=O)NCc2ccco2)S(C)(=O)=O)cc1 was read as Insulin prom act -3.
Cc1cc(C(=O)N2CCc3ccccc32)n(-c2ccccc2)n1 was read as Insulin prom act 0.
For COc1ccc(OC)c(/C=N/NC(=O)CCCC(=O)Nc2cccc(Br)c2)c1 the results were Insulin prom act 7.
CCOC(=O)c1nn(-c2ccccc2)c2nc(-c3ccc(OC)cc3)c(C#N)c(=O)n12 was read as Insulin prom act 7.
Screening O=C(N1CCOCC1)N1CCN(C(=O)N(c2ccccc2)c2ccccc2)CC1 returned Insulin prom act -5.
Screening O=C(c1ccccc1F)N1CCCC(c2ccccc2)C1 (configuration not stated) returned Insulin prom act 3.
For Brc1ccccc1-c1nnc(COc2ncnc3c2cnn3-c2ccccc2)o1 the results were Insulin prom act -7.
For CCOC(=O)CCC(=O)N1CCOCCOCCN(C(=O)CCC(=O)OCC)CCOCCOCC1 the results were Insulin prom act 0.
CCN(CC)S(=O)(=O)c1cccc(-c2n[nH]c(=S)n2/N=C/c2ccc(Br)cc2)c1 was read as Insulin prom act 438*.
`CC(=O)N(C)c1ccc(NC(=O)c2ccco2)cc1` gave Insulin prom act -3.
For O=C(Nc1cccc2ccccc12)c1cn(-c2ccccc2)nc1-c1cccs1 the results were Insulin prom act 8.
For Cc1ccc(S(=O)(=O)NCC2NCCc3ccccc32)cc1 (configuration not stated) the results were Insulin prom act 0.
CC(Oc1ccccc1)C(=O)Nc1ccc(C(N)=O)cc1 (configuration not stated) was read as Insulin prom act 174*.
CCc1nnc(NC(=O)CN2CCN(C(=O)c3ccccc3)CC2)s1 was read as Insulin prom act 0.
`CC(C)(C)NC(=O)C(c1ccccn1)N(C(=O)C1CSC(=O)C1)c1ccccc1F` (configuration not stated) gave Insulin prom act 0.
For CC(C)[C@H](NC(N)=O)C(=O)NCCc1ccc(Cl)cc1Cl the results were Insulin prom act -6.
For O=C(Nn1cnnc1)c1cccc(S(=O)(=O)N2CCOCC2)c1 the results were Insulin prom act 7.
For CCOC(=O)c1c(-c2ccccc2)oc2ccc(OC)cc12 the results were Insulin prom act 0.
CCN(CC)c1ccc(C=C2C(=O)OC(c3ccccc3)OC2=O)cc1 (configuration not stated) was read as Insulin prom act 312*.
`O=C(c1ccc(S(=O)(=O)c2ccccc2)cc1)N1CCc2ccccc2C1` gave Insulin prom act 6.
Screening O=C1NC(=S)S/C1=C/c1ccc(N2CCOCC2)o1 returned Insulin prom act 141.
Screening O=C(c1cccn2c(=O)c3cc(Cl)ccc3nc12)N1CCN(Cc2ccc3c(c2)OCO3)CC1 returned Insulin prom act -9.
Screening Fc1ccccc1CSc1nc2ncc(Br)cc2[nH]1 returned Insulin prom act 0.
For CC[n+]1c(C=C2C=C(C)OC(C)=C2)sc2ccccc21 the results were Insulin prom act 809*.
Screening CC1CCN(S(=O)(=O)c2ccc(NC(=O)Cn3nnc(-c4ccccc4F)n3)cc2)CC1 returned Insulin prom act -6.
For Cc1ccc2nc(/C(C#N)=C\c3cc(C)n(-c4cccc([N+](=O)[O-])c4)c3C)[nH]c2c1 the results were Insulin prom act 0.
Screening O=C(c1ccco1)N1CCN(S(=O)(=O)c2cccs2)CC1 returned Insulin prom act -77.
For CCN1C(=O)/C(=C\N2CCCc3ccccc32)SC1=S the results were Insulin prom act -7.
Cc1ccc(CNS(=O)(=O)NCc2cccs2)cc1 was read as Insulin prom act -77.
Screening CC(C)CC(c1nnnn1C(C)C)N1CCN(c2ccccc2)CC1 (configuration not stated) returned Insulin prom act -3.
For O=C(Cc1ccc(F)cc1)NC1CCSC1=O (configuration not stated) the results were Insulin prom act 0.
`CNC(=O)c1nnn(Cc2ccccc2)c1NC(C)=O` gave Insulin prom act -10.
`Cc1ccc(-n2c(SCC(=O)N3CCOCC3)nnc2-c2cccnc2)cc1` gave Insulin prom act 3.
`O=C(Nc1cccc2c1CCCC2)c1cc([N+](=O)[O-])cc([N+](=O)[O-])c1` gave Insulin prom act -7.
`COc1ccc(-c2cc(C(F)(F)F)nc(-n3cncn3)n2)cc1` gave Insulin prom act 4.
For CN(C)c1ccc(NC(=O)CC2NCCNC2=O)cc1 (configuration not stated) the results were Insulin prom act 488*.
`CCOc1ccc(NC(=O)C(C)O)c(NS(=O)(=O)c2ccc(CCNC(C)=O)cc2)c1` (configuration not stated) gave Insulin prom act 9.
`CC(=O)Nc1cccc(OCC(O)Cn2cnc3ccccc32)c1` (configuration not stated) gave Insulin prom act 9.
Screening N#CC1=C(N)SC(N)=C(C#N)C1c1cccc(O)c1 returned Insulin prom act 0.
`Cn1c(SCC(=O)NC2CC2)nnc1-c1ccco1` gave Insulin prom act -6.
Screening O=C(NCc1cccnc1)c1noc2c1CCCC2 returned Insulin prom act 3.
Screening Cc1occc1-c1nnc(SCC(=O)c2c(N)n(Cc3ccccc3)c(=O)n(C)c2=O)n1C returned Insulin prom act -6.
Screening CCCC(=O)NC(=S)N1CCN(c2ccc([N+](=O)[O-])cc2)CC1 returned Insulin prom act 6.

From PubChem BioAssay
